IC50 data for 21 compounds are collected here from ChEMBL document CHEMBL1177667, “Novel anti-viability ceramide analogs: design, synthesis, and structure-activity relationship studies of substituted (S)-2-(benzylideneamino)-3-hydroxy-N-tetradecylpropanamides” (Bioorg Med Chem, 2010).

Test [1] is described as follows: Cytotoxicity against human MCF-7TN-R cells assessed as reduction in cell viability after 24 hrs by MTT assay. It is filed as functional, cell-based. For orientation: Tetrazolium dyes change colour on reduction, which living cells bring about.
A further test has as its system HEK293. In words: Cytotoxicity against HEK293 cells assessed as reduction in cell viability. It is filed as cell-based. The following applies: Homo sapiens. An outline of the steps:
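MTT viability assay on non-tumorigenic human kidney cells, run by the same protocol as the breast cancer line. Cells were seeded at […] per well in phenol-free DMEM with 5% FBS and left to adhere overnight. Compounds were given at 0.1–100 µM for 24 h, then MTT (5 mg/mL) for 4 h. Cells were lysed in 20% SDS/50% DMF and read at 550 nm (reference 630 nm). Mean ±SE of four independent experiments.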

In the case of `CCCCCCCCCCCCCCNC(=O)[C@H](CO)/N=C/c1cccc(O)c1`, the values for the IC50 (in test [1]; in the test on HEK293) were 32.6 µM and 77.5 µM, respectively. The matching figures for `CCCCCCCCCCCCCCNC(=O)[C@H](CO)/N=C/c1ccccc1Cl`: 10.3 µM and 94.9 µM.

In the case of `CCCCCCCCCCCCCCNC(=O)[C@H](CO)/N=C/c1cccc(OC)c1`, the concentration for half-maximal inhibition (IC50) (usually the concentration needed to halve the response being measured) in test [1] is 31.2 µM; in the test with HEK293, 77.3 µM. For `CCCCCCCCCCCCCCNC(=O)[C@H](CO)/N=C/c1ccccc1O`, the IC50 was 19 µM in test [1] and 80.8 µM in the test on HEK293. Consider `CCCCCCCCCCCCCCNC(=O)[C@H](CO)/N=C/c1cccc([N+](=O)[O-])c1`, for which the values for the IC50 (in test [1]; in the test on HEK293) were 104 µM and 82.7 µM, respectively. `CCCCCCCCCCCCCCNC(=O)[C@H](CO)/N=C/c1ccccc1[N+](=O)[O-]`: the IC50 in test [1] was determined as 21.7 µM; in the test with HEK293, 82.6 µM.

On to `CCCCCCCCCCCCCCNC(=O)[C@H](CO)/N=C/c1ccccc1OC`, for which the half-maximal inhibitory concentration (IC50) was found to be 12.5 µM in test [1] and 79.2 µM with HEK293.

Consider `CCCCCCCCCCCCCCNC(=O)[C@H](CO)/N=C/c1ccc([N+](=O)[O-])cc1`, for which the IC50 came to 216 µM in test [1] and 49.5 µM in the test on HEK293. Turning to `CCCCCCCCCCCCCCNC(=O)[C@H](CO)/N=C/c1ccccc1`, the IC50 in test [1] came out at 7.67 µM. Take `CCCCCCCCCCCCCCNC(=O)[C@H](CO)/N=C/c1ccc(Cl)cc1`: the half-inhibitory concentration (IC50) worked out at 27.5 µM in test [1] and 77.7 µM in the test on HEK293. The matching figures for `CCCCCCCCCCCCCCNC(=O)[C@H](CO)/N=C/c1cccc(C)c1`: 82.9 µM and 51.1 µM.

Consider `CCCCCCCCCCCCCCNC(=O)[C@H](CO)/N=C/c1ccccc1C`, for which the concentration for half-maximal inhibition (IC50) was 87.7 µM in test [1] and 81.1 µM in the test with HEK293. Regarding `CCCCCCCCCCCCCCNC(=O)[C@H](CO)/N=C/c1ccc(C)cc1`, the IC50 in test [1] was 102 µM; in the test with HEK293, 47.3 µM. As for `CCCCCCCCCCCCCCNC(=O)[C@H](CO)NCc1ccccc1OC`, the IC50 in test [1] was 100 µM. For the compound `CCCCCCCCCCCCC/C=C/[C@@H](O)[C@H](CO)NC(=O)CCCCCCC`, the IC50 in test [1] is 8.59 µM. Turning to `CCCCCCCCCCCCCCNC(=O)[C@H](CO)/N=C/c1ccc(OC)cc1`, the IC50 was found to be 28.1 µM in test [1] and 81.7 µM in the test with HEK293. As for `CCCCCCCCCCCCCCNC(=O)[C@H](CO)/N=C/c1cccc(Cl)c1`, the figures for the IC50 (in test [1]; with HEK293) were 24.1 µM and 77 µM, respectively. In the case of `CCCCCCCCCCCCCCNC(=O)[C@H](CO)/N=C/c1ccc(O)cc1`, the IC50 in test [1] was found to be 19.3 µM; in the test on HEK293, 71.7 µM. Consider `CCCCCCCCCCCCCCNC(=O)[C@H](CO)NCc1ccccc1[N+](=O)[O-]`, for which the IC50 in test [1] stood at 29.4 µM.

Consider `CCCCCCCCCCCCCCNC(=O)[C@H](CO)NCc1ccccc1Cl`, for which the 50% inhibitory concentration (IC50) in test [1] is 43.7 µM. Still for that read-out and setting: the value for `CCCCCCCCCCCCCCNC(=O)[C@H](CO)NCc1ccccc1O` was 75.3 µM.
